# CHOP UPR activ = apoptotic UPR (CHOP) activation. AID 449763. 0.34% of 330,000 active. CHO-CHOP luciferase reporter, luminescence; percent of tunicamycin response over DMSO baseline. activation, % at 10 µM;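 active = at 10 µM dose, activation of 40% or more, normalized to positive control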
#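 Material: CHO-CHOP cells, stable luciferase reporter of PERK-eIF2a-CHOP signalling; quantity: 500 reporter cells seeded per well; buffer or medium: F12 medium containing 10% fetal bovine serum; compound: one dose, 10 µM in 0.5% DMSO; incubation: 6 h compound treatment, 37 °C; measured by: Steady-Glo luciferase luminescence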
# CHOP inhibitor = inhibitors of CHOP induction in ER stress response; CHO-K1 CHOP-promoter luciferase, tunicamycin-induced, 15-18 h; inhibition, % at 10 µM; 3.8% of 220,000 active; AID 2732;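 active = compounds that reduced the stress-induced luciferase reporter signal by more than about 70% of percent inhibition, limit read from the data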
# PvdQ inh = P. aeruginosa PvdQ acylase inhibition | purified PvdQ acylase, fluorescence plate reader | inhibition, % at 10 µM | 0.063% of 340,000 active; in the data active = inhibition above about 30%, passing the limit was not always enough
# UPR XBP1 act = activators of adaptive arm of unfolded protein response (XBP1); CHO-XBP1 luciferase reporter, IRE1-XBP1 UPR activation, luminescence; percent of tunicamycin response, DMSO as zero; activation, % at 20 µM; 0.33% of 330,000 active; AID 463104;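 active = versus positive control, 20 µM dose yields 30% or more activation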
#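 Material: CHO-XBP1 cells stably carrying IRE1-XBP1-driven luciferase reporter / Amount: 1000 cells per well / Compound: 20 µM, 1% DMSO / Times: 6 h treatment, 37 °C / Detection: luciferase luminescence / Measure: % activation of reporter signal versus tunicamycin and DMSO controls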
# CHOP UPR conf = confirmation of apoptotic unfolded protein response (CHOP) activators. 64% of 1,000 active. CHO-CHOP cells, CHOP-luciferase reporter luminescence; percent of tunicamycin response, DMSO as zero. activation, % at 10 µM. shares compounds with CHOP UPR activ; in the data active = activation above about 33%
# Numbers stand for hits; - = inactive; . = no result given. Shown is part of a subset that was picked to be rich in hits.
SMILES,CHOP UPR activ,CHOP inhibitor,PvdQ inh,UPR XBP1 act,CHOP UPR conf
CCOc1ccc(OCc2cccc(C(=O)N3CCCC3)c2)cc1,-,-,-,-,.
C=CCOc1ccc(/C=C/C(=O)OCC(=O)NCc2cccs2)cc1,-,.,-,-,.
CCCc1nc2oc3ccccc3c(=O)c2c(=O)n1CCCOC,-,-,-,-,.
c1ccc(C2Nc3cccc4cccc(c34)N2)cc1,-,.,-,-,.
CCOc1cc(/C=C2\CN(CC)C/C(=C\c3ccc(O)c(OCC)c3)C2=O)ccc1O,78.5,.,-,-,86.1
Cc1ccccc1NC(=O)c1ccccc1NC(=O)c1cccs1,-,.,-,-,.
O=C1/C(=C\c2ccccc2)CCC/C1=C/c1ccccc1,.,.,-,.,.
COc1cccc(NC(=O)Nc2ccncc2)c1,-,-,-,-,.
CC(NC(=O)C12CC3CC(CC(C3)C1)C2)C(=O)NN=Cc1ccc([N+](=O)[O-])o1 (centres undefined),197,.,-,-,-
CSc1ccccc1NC(=O)COC(=O)Cn1cc(C(F)(F)F)ccc1=O,-,.,-,-,.
COc1ccc(C2Nc3ccc4ccccc4c3-c3c2c(=O)oc2ccccc32)cc1 (centres undefined),49.2,-,-,133.6,46.8
COc1ccc(-c2ccnc(SCC(=O)c3ccc(OC)c(OC)c3)n2)cc1,-,-,-,-,.
O=C(Oc1c(CN2CCOCC2)cc(Cl)c2cccnc12)c1ccccc1F,79.5,-,-,-,69.9
O=[N+]([O-])c1ccc(Sc2cccc3cccnc23)cc1,-,-,-,-,.
S=C(NCCc1ccc(Cl)cc1)NC1CC1,-,-,-,-,.
COc1cc(OC)cc(C(=O)NC(=S)Nc2cc3oc4ccccc4c3cc2OC)c1,101.3,-,-,-,73.9
CCN(CC)c1ccc(/C=N/NC(=O)c2ccco2)c(O)c1,-,-,-,-,.
CCOc1ccc2nc(SC3CC(=O)N(c4ccc(OC)cc4)C3=O)sc2c1 (centres undefined),45.4,-,-,-,-
COc1ccc(-n2nc3c(c2NC(=O)CCl)CSC3)cc1,49,.,-,-,-
Cc1oc2c(c1C(=O)c1ccccc1)C(=O)C(=O)c1ccccc1-2,67.4,.,-,-,-
CC(NC(=O)c1ccc([N+](=O)[O-])o1)C12CC3CC(CC(C3)C1)C2 (centres undefined),85,.,-,-,-
COc1ccc(-c2ccc3c(c2)S(=O)(=O)c2cccc(C(=O)NCc4cccc(OC(F)(F)F)c4)c2C3=O)cc1OC,-,.,-,-,.
O=C(N/N=C/c1ccccn1)c1ccc(Cl)c(Cl)c1,207.9,.,-,-,233.0
CSc1ccccc1NC(=O)CN(C)C(=O)COc1cccc2cccnc12,48,.,-,-,-
OCC[C@@H]1C[C@@H](O)[C@H](O)[C@]2(Cc3ccccc3O2)O1,-,.,-,-,.
SMILES,CHOP UPR activ,CHOP inhibitor,PvdQ inh,UPR XBP1 act,CHOP UPR conf
O=C(CCS(=O)(=O)c1ccccc1)N(CCCN1CCOCC1)c1nc2ccc(F)cc2s1,56.5,.,-,-,-
COc1ccc(CCNC(=O)c2cc3c(=O)n4cccc(C)c4nc3n(Cc3ccco3)c2=N)cc1OC,245,.,-,-,-
O=C(N/N=C/c1ccccn1)c1cc(-c2ccccc2)nc2ccccc12,133.4,-,.,-,130.9
CC1=NOC(=O)/C1=C\c1ccc(-c2ccc(Cl)cc2Cl)o1,106,112,-,-,110
COc1ccc(OC)c(N=Cc2c(O)c3ccccc3oc2=O)c1,133.9,.,-,219.5,113.6
CCCn1c(C(C)Nc2nc(-c3cc(Cl)c(N)c(Cl)c3)cs2)nc2cc(Cl)c(N3CCCCC3)cc21 (centres undefined),-,.,-,-,.
CN(Cc1ccc(OC(F)F)cc1)C(=O)c1cccc(S(=O)(=O)N2CCN(c3ccccc3)CC2)c1,.,.,-,.,.
CC(=O)N/C(=C\c1ccccc1)C(=O)OCC(=O)Nc1cc(S(=O)(=O)N(C)C)ccc1Cl,-,.,-,-,.
COc1ccc(NC(=O)c2oc3ccccc3c2NC(=O)C2CC2)c(OC)c1,-,.,-,-,.
O=C(C#Cc1cccc([N+](=O)[O-])c1)c1ccccc1,133.8,107.8,-,-,187.7
O=C(Nc1ccc(N2CCN(C(=O)c3ccc(Cl)cc3)CC2)cc1)c1cc2ccccc2o1,-,-,-,-,.
CCN(CC)S(=O)(=O)N1CCN(S(=O)(=O)N2CCOCC2)CC1,-,-,-,-,.

# Screening results deposited in PubChem by several laboratories.
